Experimental data as given in ChEMBL document CHEMBL3352121, “Modulation of Activity Profiles for Largazole-Based HDAC Inhibitors through Alteration of Prodrug Properties” (ACS Med Chem Lett, 2014).

Tests used:
[1] = target: T1, Histone deacetylase 8 (Homo sapiens) (UniProt Q9BY41); assay: Inhibition of HDAC8 (unknown origin) at 1 uM incubated for 30 mins in presence of BSA and DTT by fluorescence assay
T1 sequence (whole entry): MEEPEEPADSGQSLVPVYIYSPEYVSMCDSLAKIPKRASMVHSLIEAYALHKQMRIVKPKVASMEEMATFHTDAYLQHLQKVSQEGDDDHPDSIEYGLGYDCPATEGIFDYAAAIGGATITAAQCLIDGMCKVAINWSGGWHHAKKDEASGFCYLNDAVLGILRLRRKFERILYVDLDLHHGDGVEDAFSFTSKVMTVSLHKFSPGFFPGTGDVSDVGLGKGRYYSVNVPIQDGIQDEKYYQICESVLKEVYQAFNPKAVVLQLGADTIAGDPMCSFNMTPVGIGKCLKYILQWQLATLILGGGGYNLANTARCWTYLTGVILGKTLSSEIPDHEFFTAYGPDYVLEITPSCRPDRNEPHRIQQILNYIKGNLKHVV
Method in brief: (§1)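 Purified HDAC isoforms were tested up to a maximum of 1 μM. IC50 values are averages of duplicate experiments. Disulfide compounds were pretreated with DTT to reduce the disulfide bond.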

Histone deacetylase 2 = Histone deacetylase 2 (Homo sapiens, UniProt Q92769); assay: Inhibition of HDAC2 (unknown origin) incubated for 30 mins in presence of BSA and DTT by fluorescence assay
Histone deacetylase 7 = target: T2, Histone deacetylase 7 (Homo sapiens, UniProt Q8WUI4); assay: Inhibition of HDAC7 (unknown origin) incubated for 30 mins in presence of BSA and DTT by fluorescence assay; method in brief: as §1
T2 sequence (Q8WUI4 whole entry): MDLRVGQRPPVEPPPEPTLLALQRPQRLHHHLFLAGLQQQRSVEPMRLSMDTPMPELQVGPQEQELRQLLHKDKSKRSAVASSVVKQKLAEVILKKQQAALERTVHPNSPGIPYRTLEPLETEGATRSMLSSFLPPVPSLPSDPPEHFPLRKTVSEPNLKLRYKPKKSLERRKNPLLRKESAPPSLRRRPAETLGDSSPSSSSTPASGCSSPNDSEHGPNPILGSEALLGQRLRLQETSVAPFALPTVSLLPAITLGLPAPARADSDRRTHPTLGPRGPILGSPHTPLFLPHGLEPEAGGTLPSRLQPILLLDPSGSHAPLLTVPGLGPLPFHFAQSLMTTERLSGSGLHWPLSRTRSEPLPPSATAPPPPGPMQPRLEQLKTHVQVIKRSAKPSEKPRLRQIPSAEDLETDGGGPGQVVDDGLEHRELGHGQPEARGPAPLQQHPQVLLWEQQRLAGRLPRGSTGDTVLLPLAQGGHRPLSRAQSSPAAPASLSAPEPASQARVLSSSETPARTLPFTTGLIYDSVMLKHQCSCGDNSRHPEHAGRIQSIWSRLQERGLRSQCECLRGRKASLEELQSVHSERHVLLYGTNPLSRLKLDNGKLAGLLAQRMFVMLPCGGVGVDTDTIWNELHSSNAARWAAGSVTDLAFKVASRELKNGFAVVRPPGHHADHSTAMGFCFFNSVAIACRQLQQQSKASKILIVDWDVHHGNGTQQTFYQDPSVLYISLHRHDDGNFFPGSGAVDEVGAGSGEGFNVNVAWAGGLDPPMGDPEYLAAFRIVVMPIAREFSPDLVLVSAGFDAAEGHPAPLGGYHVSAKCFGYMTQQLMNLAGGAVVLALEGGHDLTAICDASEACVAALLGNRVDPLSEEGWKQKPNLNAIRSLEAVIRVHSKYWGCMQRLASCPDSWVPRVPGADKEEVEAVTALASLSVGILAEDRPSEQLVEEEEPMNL

[2] = target: Histone deacetylase (Homo sapiens) (UniProt Q13547+O15379+Q9UBN7+Q92769+Q9UQL6+Q8WUI4+Q9BY41+Q96DB2+P56524+Q9UKV0+Q969S8); assay: Inhibition of HDAC in human HCT116 cells assessed as increase in histone H3 (Lys9/14) hyperacetylation after 8 to 24 hrs by immunoblotting method; format: cell-based; conditions: HCT-116
Method in brief: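 HCT116 cells were treated across a dose range. Cellular HDAC inhibition was read as histone H3 (Lys9/14) hyperacetylation by immunoblot at 8 and 24 h post-treatment.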

Histone deacetylase 5 [3] = target: T3, Histone deacetylase 5 (Homo sapiens, UniProt Q9UQL6); assay: Inhibition of HDAC5 (unknown origin) incubated for 30 mins in presence of BSA and DTT by fluorescence assay; method in brief: as §1
[4] = target: T4, Histone deacetylase 7 (Homo sapiens) (UniProt Q8WUI4); assay: Inhibition of HDAC7 (unknown origin) at 1 uM incubated for 30 mins in presence of BSA and DTT by fluorescence assay; method in brief: as §1
T4 sequence (whole entry): T2 sequence (Q8WUI4 whole entry)

Histone deacetylase 5 [5] = target: T3, Histone deacetylase 5; assay: Inhibition of HDAC5 (unknown origin) at 1 uM incubated for 30 mins in presence of BSA and DTT by fluorescence assay; method in brief: as §1
Histone deacetylase 9 [6] = target: T5, Histone deacetylase 9 (Homo sapiens, UniProt Q9UKV0); assay: Inhibition of HDAC9 (unknown origin) at 1 uM incubated for 30 mins in presence of BSA and DTT by fluorescence assay; method in brief: as §1
Histone deacetylase 9 [7] = target: T5, Histone deacetylase 9; assay: Inhibition of HDAC9 (unknown origin) incubated for 30 mins in presence of BSA and DTT by fluorescence assay; method in brief: as §1
Histone deacetylase 3 = Histone deacetylase 3 (Homo sapiens, UniProt O15379); assay: Inhibition of HDAC3 (unknown origin) incubated for 30 mins in presence of BSA and DTT by fluorescence assay; method in brief: as §1
[8] = Antiproliferative activity against human HCT116 cells after 48 hrs in presence of DTT by MTT assay; format: functional, cell-based; conditions: HCT-116, 48 h
Method in brief: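 Disulfide compounds were pretreated with DTT to reduce the disulfide bond before testing.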

Histone deacetylase 11 = target: T6, Histone deacetylase 11 (Homo sapiens, UniProt Q96DB2); assay: Inhibition of HDAC11 (unknown origin) incubated for 3 hrs in presence of BSA and DTT by fluorescence assay; method in brief: as §1
T6 sequence (Q96DB2 whole entry): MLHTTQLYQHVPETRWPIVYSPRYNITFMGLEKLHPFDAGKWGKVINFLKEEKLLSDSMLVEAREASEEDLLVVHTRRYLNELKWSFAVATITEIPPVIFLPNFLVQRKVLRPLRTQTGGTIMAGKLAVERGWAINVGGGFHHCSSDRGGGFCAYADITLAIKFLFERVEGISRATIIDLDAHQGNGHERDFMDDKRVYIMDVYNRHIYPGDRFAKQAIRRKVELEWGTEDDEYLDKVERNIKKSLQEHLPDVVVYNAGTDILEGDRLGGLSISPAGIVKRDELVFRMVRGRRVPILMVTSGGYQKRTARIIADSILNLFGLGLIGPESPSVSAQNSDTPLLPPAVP

Histone deacetylase 4 = Histone deacetylase 4 (Homo sapiens, UniProt P56524); assay: Inhibition of HDAC4 (unknown origin) incubated for 30 mins in presence of BSA and DTT by fluorescence assay; method in brief: as §1
Chain of Histone deacetylase 4 (P56524 whole entry): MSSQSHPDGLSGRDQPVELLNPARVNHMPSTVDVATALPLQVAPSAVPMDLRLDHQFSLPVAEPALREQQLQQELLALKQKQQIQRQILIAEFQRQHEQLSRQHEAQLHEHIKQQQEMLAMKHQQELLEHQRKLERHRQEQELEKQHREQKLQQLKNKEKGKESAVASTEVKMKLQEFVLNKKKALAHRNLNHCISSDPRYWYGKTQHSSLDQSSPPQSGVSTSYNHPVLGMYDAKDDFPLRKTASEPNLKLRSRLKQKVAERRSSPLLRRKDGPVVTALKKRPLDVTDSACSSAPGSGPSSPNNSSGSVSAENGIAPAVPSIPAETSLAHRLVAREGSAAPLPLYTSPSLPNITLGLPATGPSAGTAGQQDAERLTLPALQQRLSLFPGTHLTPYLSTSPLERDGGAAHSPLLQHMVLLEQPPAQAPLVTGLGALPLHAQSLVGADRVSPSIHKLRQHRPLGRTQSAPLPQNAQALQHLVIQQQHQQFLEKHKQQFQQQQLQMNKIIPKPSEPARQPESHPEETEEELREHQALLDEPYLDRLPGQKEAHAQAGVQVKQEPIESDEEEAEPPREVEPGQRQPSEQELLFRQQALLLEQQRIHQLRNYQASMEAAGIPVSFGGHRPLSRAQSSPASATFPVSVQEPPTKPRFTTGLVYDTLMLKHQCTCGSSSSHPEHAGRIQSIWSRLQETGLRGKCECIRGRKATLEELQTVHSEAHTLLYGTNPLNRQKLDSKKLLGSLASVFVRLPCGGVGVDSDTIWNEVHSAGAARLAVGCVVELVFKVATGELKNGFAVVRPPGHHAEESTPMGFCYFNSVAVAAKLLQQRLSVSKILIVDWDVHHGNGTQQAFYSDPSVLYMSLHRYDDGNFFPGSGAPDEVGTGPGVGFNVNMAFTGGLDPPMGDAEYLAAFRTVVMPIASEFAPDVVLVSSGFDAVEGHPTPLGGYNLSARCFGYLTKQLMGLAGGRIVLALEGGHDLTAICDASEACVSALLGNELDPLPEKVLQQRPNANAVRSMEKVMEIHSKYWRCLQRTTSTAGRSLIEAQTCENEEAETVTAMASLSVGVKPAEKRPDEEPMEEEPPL

T5 sequence (Q9UKV0 whole entry): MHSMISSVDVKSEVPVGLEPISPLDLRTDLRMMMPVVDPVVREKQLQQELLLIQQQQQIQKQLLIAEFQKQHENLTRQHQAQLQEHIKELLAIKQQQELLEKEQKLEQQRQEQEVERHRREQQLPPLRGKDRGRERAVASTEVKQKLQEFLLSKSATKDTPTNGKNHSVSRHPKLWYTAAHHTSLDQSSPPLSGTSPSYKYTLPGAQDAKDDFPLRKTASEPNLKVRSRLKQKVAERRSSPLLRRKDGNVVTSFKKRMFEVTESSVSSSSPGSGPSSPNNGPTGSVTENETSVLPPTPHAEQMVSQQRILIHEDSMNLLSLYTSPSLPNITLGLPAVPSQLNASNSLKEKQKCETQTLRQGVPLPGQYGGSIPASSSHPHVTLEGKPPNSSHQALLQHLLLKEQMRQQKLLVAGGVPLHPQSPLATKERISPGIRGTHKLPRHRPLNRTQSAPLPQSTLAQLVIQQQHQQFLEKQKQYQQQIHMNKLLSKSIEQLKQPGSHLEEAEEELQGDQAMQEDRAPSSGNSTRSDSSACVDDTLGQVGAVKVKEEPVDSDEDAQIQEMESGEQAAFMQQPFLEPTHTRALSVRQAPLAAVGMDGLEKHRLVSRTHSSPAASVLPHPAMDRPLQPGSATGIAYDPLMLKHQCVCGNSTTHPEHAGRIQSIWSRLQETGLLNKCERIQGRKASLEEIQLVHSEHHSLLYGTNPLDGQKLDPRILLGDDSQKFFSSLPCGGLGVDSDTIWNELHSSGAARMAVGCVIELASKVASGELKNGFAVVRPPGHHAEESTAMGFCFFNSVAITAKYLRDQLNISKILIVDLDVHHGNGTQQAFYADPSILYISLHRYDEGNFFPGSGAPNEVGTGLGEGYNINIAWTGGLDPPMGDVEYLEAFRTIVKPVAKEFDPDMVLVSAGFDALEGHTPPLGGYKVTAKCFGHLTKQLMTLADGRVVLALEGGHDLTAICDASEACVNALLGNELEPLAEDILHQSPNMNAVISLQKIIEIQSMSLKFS
T3 sequence (Q9UQL6 whole entry): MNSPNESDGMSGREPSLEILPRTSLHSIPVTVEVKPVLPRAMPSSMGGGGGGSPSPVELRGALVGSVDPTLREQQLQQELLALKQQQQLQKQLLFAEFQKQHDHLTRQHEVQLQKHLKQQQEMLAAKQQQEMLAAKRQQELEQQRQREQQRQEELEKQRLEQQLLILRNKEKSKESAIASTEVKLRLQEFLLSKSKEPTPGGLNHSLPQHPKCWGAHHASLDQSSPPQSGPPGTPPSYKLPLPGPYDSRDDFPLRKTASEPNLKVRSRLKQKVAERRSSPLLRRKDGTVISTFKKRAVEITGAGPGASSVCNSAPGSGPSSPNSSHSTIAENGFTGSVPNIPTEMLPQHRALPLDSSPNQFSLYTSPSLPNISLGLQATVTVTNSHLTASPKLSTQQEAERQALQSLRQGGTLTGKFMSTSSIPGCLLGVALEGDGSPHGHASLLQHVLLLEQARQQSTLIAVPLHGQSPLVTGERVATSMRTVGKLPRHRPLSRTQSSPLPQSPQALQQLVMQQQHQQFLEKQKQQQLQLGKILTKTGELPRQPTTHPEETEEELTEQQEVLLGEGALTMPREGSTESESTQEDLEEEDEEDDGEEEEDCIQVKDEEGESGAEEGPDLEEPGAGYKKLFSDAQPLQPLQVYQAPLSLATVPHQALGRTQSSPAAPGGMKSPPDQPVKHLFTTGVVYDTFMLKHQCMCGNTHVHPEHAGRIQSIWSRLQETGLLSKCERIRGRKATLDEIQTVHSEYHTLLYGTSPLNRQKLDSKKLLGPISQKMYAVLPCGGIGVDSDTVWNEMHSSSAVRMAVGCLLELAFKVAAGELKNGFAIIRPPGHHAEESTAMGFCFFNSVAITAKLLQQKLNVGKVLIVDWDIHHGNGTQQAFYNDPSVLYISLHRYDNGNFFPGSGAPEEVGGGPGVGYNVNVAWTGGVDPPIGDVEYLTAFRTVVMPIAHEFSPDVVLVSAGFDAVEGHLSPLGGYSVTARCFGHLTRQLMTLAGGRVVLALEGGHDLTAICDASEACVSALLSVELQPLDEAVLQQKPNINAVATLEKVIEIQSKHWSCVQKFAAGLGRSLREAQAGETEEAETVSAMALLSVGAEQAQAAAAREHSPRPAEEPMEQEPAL
Chain of Histone deacetylase 2 (Q92769 whole entry): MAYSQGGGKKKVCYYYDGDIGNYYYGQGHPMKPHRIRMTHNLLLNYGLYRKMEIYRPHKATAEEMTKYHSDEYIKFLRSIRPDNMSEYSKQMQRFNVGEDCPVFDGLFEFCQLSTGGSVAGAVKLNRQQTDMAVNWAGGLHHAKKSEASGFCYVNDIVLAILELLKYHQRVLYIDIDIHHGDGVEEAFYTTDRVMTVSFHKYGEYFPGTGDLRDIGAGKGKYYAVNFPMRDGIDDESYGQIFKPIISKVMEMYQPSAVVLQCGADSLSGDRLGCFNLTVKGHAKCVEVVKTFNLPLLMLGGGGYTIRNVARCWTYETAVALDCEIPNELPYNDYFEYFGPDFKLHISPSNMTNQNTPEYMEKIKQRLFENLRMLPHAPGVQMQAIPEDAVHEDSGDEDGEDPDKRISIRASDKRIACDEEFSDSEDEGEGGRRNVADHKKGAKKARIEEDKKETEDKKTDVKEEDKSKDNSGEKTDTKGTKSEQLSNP
Chain of Histone deacetylase 3 (O15379 whole entry): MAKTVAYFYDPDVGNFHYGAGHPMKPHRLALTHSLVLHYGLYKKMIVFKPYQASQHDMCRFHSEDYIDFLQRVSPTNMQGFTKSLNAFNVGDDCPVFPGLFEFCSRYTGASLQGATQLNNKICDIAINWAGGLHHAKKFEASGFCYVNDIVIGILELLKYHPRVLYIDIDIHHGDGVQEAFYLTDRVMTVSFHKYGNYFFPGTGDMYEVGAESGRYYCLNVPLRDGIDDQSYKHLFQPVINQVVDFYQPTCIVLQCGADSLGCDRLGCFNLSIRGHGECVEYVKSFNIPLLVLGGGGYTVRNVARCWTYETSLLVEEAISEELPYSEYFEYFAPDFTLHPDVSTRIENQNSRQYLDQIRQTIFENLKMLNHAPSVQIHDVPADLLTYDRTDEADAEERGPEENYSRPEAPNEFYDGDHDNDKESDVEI

For `CC(C)[C@@H]1NC(=O)[C@]2(C)CSC(=N2)c2csc(n2)CNC(=O)C[C@@H](/C=C/CCSSCC/C=C/[C@@H]2CC(=O)NCc3nc(cs3)C3=N[C@@](C)(CS3)C(=O)N[C@@H](C(C)C)C(=O)O2)OC1=O`, the inhibition [1] was 40%, the IC50 (Histone deacetylase 2) was 0.5 nM and the IC50 (Histone deacetylase 7) was “Not Active”. The inhibition [2] was “Dose-dependent effect”, the IC50 (Histone deacetylase 5 [3]) was “Not Active” and the inhibition [4] was < 20%. For the same compound, the inhibition (Histone deacetylase 5 [5]) was < 20%, the inhibition (Histone deacetylase 9 [6]) was < 20% and the IC50 (Histone deacetylase 9 [7]) was “Not Active”. The IC50 (Histone deacetylase 3) was 0.3 nM, the IC50 [8] was 12 nM and the IC50 (Histone deacetylase 11) was 0.1 nM. For the same compound, the IC50 (Histone deacetylase 4) was “Not Active”.
With `CC(C)[C@@H]1NC(=O)[C@]2(C)CSC(=N2)c2csc(n2)CNC(=O)C[C@@H](/C=C/CCSSC[C@H](NC(=O)OC(C)(C)C)C(=O)OC(C)(C)C)OC1=O` the inhibition [1] was 35%, the IC50 (Histone deacetylase 2) was 0.9 nM and the IC50 (Histone deacetylase 7) was “Not Active”. For the same compound, the inhibition [2] was “Dose-dependent effect”, the IC50 (Histone deacetylase 5 [3]) was “Not Active” and the inhibition [4] was < 20%. The inhibition (Histone deacetylase 5 [5]) was < 20%, the inhibition (Histone deacetylase 9 [6]) was < 20% and the IC50 (Histone deacetylase 9 [7]) was “Not Active”. It also gave an IC50 (Histone deacetylase 3) of 0.6 nM, an IC50 [8] of 13 nM and an IC50 (Histone deacetylase 11) of 0.2 nM. The IC50 (Histone deacetylase 4) was “Not Active”.
